In ChEMBL document CHEMBL1138424, “Solid phase-assisted synthesis and screening of a small library of N-(4-hydroxyphenyl)retinamide (4-HPR) analogs” (2007):
The source made the active and inactive calls. The rule behind the calls is not given here.

system: MCF7; experiment: Growth inhibition of human MCF7 cells at 10 uM after 48 hrs by fluorescein diacetate cell viability assay relative to 4-HPR; assay type: functional
Summary of the method: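 MCF-7 human breast cancer cells received a single dose at a final 10−5M, with vehicle at 0.2% ethanol. Live cells were counted 48 hrs later by fluorescein diacetate viability assay. Activity was scored on a +/++/+++ scale against 4-HPR.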

Compound	Activity
CC1=C(/C=C/C(C)=C/C=C/C(C)=C/C(=O)Nc2ccc([N+](=O)[O-])cc2O)C(C)(C)CCC1	>=100%
CC1=C(/C=C/C(C)=C/C=C/C(C)=C/C(=O)N(C)c2ccc(O)cc2)C(C)(C)CCC1	>=25%
CC1=C(/C=C/C(C)=C/C=C/C(C)=C/C(=O)Nc2ccccc2C(=O)O)C(C)(C)CCC1	>=25%
CC1=C(/C=C/C(C)=C/C=C/C(C)=C/C(=O)Nc2ccc(C)cc2O)C(C)(C)CCC1	>=50%
CC1=C(/C=C/C(C)=C/C=C/C(C)=C/C(=O)Nc2ccccc2)C(C)(C)CCC1	>=25%
CC1=C(/C=C/C(C)=C/C=C/C(C)=C/C(=O)Nc2cc(Cl)ccc2O)C(C)(C)CCC1	>=50%
CC1=C(/C=C/C(C)=C/C=C/C(C)=C/C(=O)Nc2ccc(O)c(Cl)c2)C(C)(C)CCC1	>=50%
CC1=C(/C=C/C(C)=C/C=C/C(C)=C/C(=O)Nc2ccc(Cl)c(Cl)c2)C(C)(C)CCC1	>=25%
CC1=C(/C=C/C(C)=C/C=C/C(C)=C/C(=O)Nc2ccc(N)cc2)C(C)(C)CCC1	>=50%
CC1=C(/C=C/C(C)=C/C=C/C(C)=C/C(=O)Nc2ccc(Cl)cc2)C(C)(C)CCC1	>=25%
CC1=C(/C=C/C(C)=C/C=C/C(C)=C/C(=O)Nc2cc([N+](=O)[O-])ccc2O)C(C)(C)CCC1	>=25%
COC(=O)c1cc(NC(=O)/C=C(C)/C=C/C=C(C)/C=C/C2=C(C)CCCC2(C)C)ccc1O	>=25%
COC(=O)c1ccc(NC(=O)/C=C(C)/C=C/C=C(C)/C=C/C2=C(C)CCCC2(C)C)c(O)c1	>=25%
CC1=C(/C=C/C(C)=C/C=C/C(C)=C/C(=O)Nc2ccc(O)cc2)C(C)(C)CCC1 [FENRETINIDE]	>=100%
CC1=C(/C=C/C(C)=C/C=C/C(C)=C/C(=O)Nc2cccc(CO)c2)C(C)(C)CCC1	>=25%
COc1ccc(NC(=O)/C=C(C)/C=C/C=C(C)/C=C/C2=C(C)CCCC2(C)C)cc1	>=25%
CC1=C(/C=C/C(C)=C/C=C/C(C)=C/C(=O)Nc2ccc(C)c(O)c2)C(C)(C)CCC1	>=100%

system: MCF7; experiment: Induction of apoptosis in human MCF7 cells at 10 uM after 48 hrs by TUNEL assay relative to 4-HPR; assay type: functional, cell-based
Summary of the method: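 MCF-7 cells received a single dose at 10−5M, with vehicle as control. After 48 hr the % of TUNEL-labeled cells was scored. Values are means (+SEM) of three independent cell culture experiments, compared with standard 4-HPR.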

Compound	Activity
CC1=C(/C=C/C(C)=C/C=C/C(C)=C/C(=O)Nc2ccc([N+](=O)[O-])cc2O)C(C)(C)CCC1	Active
COC(=O)c1ccc(NC(=O)/C=C(C)/C=C/C=C(C)/C=C/C2=C(C)CCCC2(C)C)c(O)c1	Active
CC1=C(/C=C/C(C)=C/C=C/C(C)=C/C(=O)Nc2ccc(C)c(O)c2)C(C)(C)CCC1	Active
